# The full list was thinned out, with hits kept by preference.
# AP complement: alternative complement pathway inhibitors, primary screen, biochemical, ELISA, human serum, orthogonally pooled compounds; LPS-coated ELISA, C3 deposition; tested in compound mixtures; inhibition, % at 5 µM; hit rate 0.08% among 62,000; AID 1235, 2008;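 active means inhibition above 30% in each of the two pooled mixtures holding the compound, so the lower value exceeds 30%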
#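 Medium: diluted human serum in Mg2+-EGTA GVB++. Assay system: human serum complement alternative pathway, C3 deposition onto LPS. Also added: Plate-bound LPS. Technique: Anti-C3 ELISA, OD 450 nm. Measure: percent inhibition. Incubation: 1 h at 37 °C. Dosing: 5 µM each compound, pools of ten, 50 µM per pool.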
# HEK293 NFkB inh: inhibitors of PMA/ionomycin-induced NF-kB reporter, primary screen, antigen receptor NF-kB inhibitor project, cell-based, HEK-293 luciferase reporter, luminescence; inhibition, % at 3 µM; HEK-293 NF-kB luciferase reporter; hit rate 0.21% among 62,000;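 active means inhibition above the mean of all tested compounds plus 3 SD, cut at about 40% in these data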
#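 Signal: luciferase luminescence; Material: HEK-293 cells with stable firefly luciferase reporter driven by four HIV NF-kB elements; Probe or stimulus: PMA with ionomycin; Replication: tested once; Times: 1 h compound pretreatment, then 16 h stimulation at 37 °C, 5% CO2; Benchmarks: DMSO and 10 µM reference inhibitor; Evaluation: per-plate % inhibition versus controls.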
# hDAT+cocaine: changed hDAT dopamine uptake under cocaine IC80, either direction, primary screen, cocaine antagonist project, cell-based, LLC-PK1 hDAT, [14C]-dopamine uptake, MLSMR; LLC-PK1 hDAT cells, [14C]-dopamine uptake with cocaine IC80; actives deviate in either direction; B-score at 10 µM; hit rate 1.3% among 110,000; AID 449768, 2010;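 active means Z score or B-score, a plate-position-corrected score, falls beyond the plate's 99.7% confidence bounds, in either direction; inactive means both scores lie inside the 99.7% bounds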
# Ec RNAP inh: E. coli RNAP inhibitors, biochemical. DNA-directed RNA polymerase subunit beta (Escherichia coli (strain K12)), P0A8V2. E. coli RNA polymerase, fluorescence transcription assay. inhibition, %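 (tested at 10 µM)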. hit rate 0.2% among 62,000; in the data active means inhibition above about 20%
# D1 allo mod: D1 CRE-luciferase signal change, two-sided – cell-based, HEK293 D1, dopamine EC30, D1 allosteric modulator project, primary screen. D(1A) dopamine receptor (Homo sapiens), P21728. dopamine EC30 potentiation; actives deviate in either direction. B-score at 10 µM. hit rate 5.9% among 58,000;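 active means luminescence count or its row- and column-corrected plate score outside the 99.7% band of the plate's sample wells, on either side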
# Target sequence (P21728 whole entry, looked up): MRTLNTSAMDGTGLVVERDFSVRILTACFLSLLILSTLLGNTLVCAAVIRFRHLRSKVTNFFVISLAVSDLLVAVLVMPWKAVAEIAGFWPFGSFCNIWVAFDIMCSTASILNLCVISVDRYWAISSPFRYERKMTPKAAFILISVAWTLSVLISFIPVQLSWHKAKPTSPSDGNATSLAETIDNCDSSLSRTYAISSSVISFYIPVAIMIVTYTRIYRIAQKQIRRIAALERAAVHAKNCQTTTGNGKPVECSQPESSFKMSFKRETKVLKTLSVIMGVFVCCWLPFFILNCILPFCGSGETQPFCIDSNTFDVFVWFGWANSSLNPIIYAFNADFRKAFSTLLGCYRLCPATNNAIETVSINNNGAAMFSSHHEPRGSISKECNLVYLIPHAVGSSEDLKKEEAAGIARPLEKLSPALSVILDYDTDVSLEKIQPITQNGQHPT
# D1 mod confirm: D1 receptor positive allosteric modulators, retest, confirmation, cell-based, HEK293 D1, CRE-luciferase, duplicate | luminescence at 10 µM | shares compounds with D1 allo mod | hit rate 88% among 2,200 | dopamine EC30 potentiation; active compounds read high;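 active means luminescence in either of two replicates above the same-plate mean plus 3 SD of the low-dose dopamine control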
# D1 ag no DA: D1 receptor agonism without dopamine, confirmation, mechanism study for D1 allosteric modulator project, cell-based, HEK293 D1, CRE-luciferase, secondary assay 1; luminescence at 10 µM; shares compounds with D1 allo mod; hit rate 0.8% among 1,900; luminescence, no dopamine; active compounds read high; in the data active means luminescence above about 3900
# Isoprot counter: counter-screen for D1 modulators: isoproterenol response in HEK293 cells. HEK293 D1 CRE-luciferase, isoproterenol EC30 counter-screen. hit rate 63% among 2,200. calls only at 10 µM. shares compounds with D1 allo mod;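 active means luminescence in either replicate above plate mean of wells with a partly effective reference agonist dose plus 3 SD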;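 further: isoproterenol raises cAMP through native beta-adrenoceptor Gs so signal bypasses D1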
# Hits are given with their value; 0 = inactive; - = no result shown; + = active, no number.
SMILES,AP complement,HEK293 NFkB inh,hDAT+cocaine,Ec RNAP inh,D1 allo mod,D1 mod confirm,D1 ag no DA,Isoprot counter
Cc1oc2ccc(OCC(N)=O)cc2c1C(=O)OC(C)C,0,0,0,0,4.65,6628,0,0
Cc1ccccc1-c1nnc(NC(=O)CSc2nc3ccccc3s2)s1,-,-,0,-,-,-,-,-
Nc1nonc1-n1nncc1-c1ccccc1,0,0,0,0,5.9,10724,0,+
CNc1nc(SCc2ccc(C)cc2)nc2c1CCCC2,-,-,0,-,-,-,-,-
CCOC(=O)Nc1ccc2c(c1)Sc1ccccc1N2C(=O)CCN1CCOCC1,0,0,0,0,4.83,8528,-,+
Cc1cccc(Cn2c(=O)n(Cc3ccco3)c(=O)c3ccccc32)c1,0,0,0,0,12,22552,0,+
COC(=O)C[C@H]1c2cc(F)ccc2S(=O)(=O)N1c1ccc(N(C)C)cc1,-,-,0,-,-,-,-,-
CCOP(=O)(c1ccccc1)C1(O)CCCCC1 (stereo unspecified),-,-,0,-,-,-,-,-
Cc1nc(-c2cccc(S(=O)(=O)N3CCCCCC3)c2)cs1,-,-,0,-,-,-,-,-
NC(=O)c1cc2ccc(O)cc2oc1=Nc1ccccc1,0,0,0,0,5.12,0,0,0
O=C1c2ccccc2C(Nc2ccc3c(c2)OCCO3)N1Cc1ccccc1 (stereo unspecified),0,0,0,0,-,-,-,-
COc1ccccc1N(CC(=O)Nc1cc(C)on1)S(=O)(=O)c1cccs1,0,0,-,0,-,-,-,-
O=C(NCCc1csc(-c2cccnc2)n1)c1cccs1,0,0,-,0,-,-,-,-
COc1ccc(-n2c(Cc3cccn3C)nnc2SCC(=O)Nc2ccc(C)cc2C)cc1,0,0,0,0,17,0,0,0
CC(C#N)Sc1nc2ccccc2c(=O)n1-c1ccccc1 (stereo unspecified),0,0,0,0,9.2,22624,0,+
CC(C1CC2CCC1C2)n1c(COc2ccccc2F)nnc1SCC(N)=O (stereo unspecified),-,-,0,-,-,-,-,-
Cc1nnc(NC(=O)CSc2nnc(Cc3cccn3C)n2-c2cccc(C(F)(F)F)c2)s1,0,0,0,0,3.38,0,0,0
COC(=O)CSc1nc(-c2ccccc2)cc(-c2ccco2)c1C#N,0,0,0,0,0,-,-,-
N#CCSc1nc2c(cc1C#N)CCCCCC2,-,-,0,0,7.9,11156,0,+
CCOC(=O)c1c(N)c(C#N)c2n1CCCCC2,0,0,0,0,11,10284,0,+
COc1ccc(S(=O)(=O)NCCOc2ccccc2)cc1OC,0,0,0,0,-,-,-,-
O=C(NCc1ccco1)c1cccc2c1C(=O)N(C1CCCCC1)C2,0,0,0,0,17,21064,0,+
COc1ccc(NC(=O)c2ccco2)cc1NC(=O)c1ccc(C)cc1,0,0,0,0,0,-,-,-
COc1ccc(-c2cc(N)n(S(=O)(=O)c3c(F)c(F)c(F)c(F)c3F)n2)cc1OC,0,0,0,0,4.9,11216,0,+
CC(=O)OC1CC(C)N(C(=O)c2ccccc2)c2ccc(C)cc21 (stereo unspecified),0,0,0,0,11,11832,0,+
SMILES,AP complement,HEK293 NFkB inh,hDAT+cocaine,Ec RNAP inh,D1 allo mod,D1 mod confirm,D1 ag no DA,Isoprot counter
CCNc1nc2c(c(=O)n(Cc3ccccc3)c(=O)n2C)n1Cc1ccccc1,0,0,2.98,0,4.4,8220,0,+
OCCSc1nc2ccccc2n1CCOc1ccccc1,-,-,0,-,-,-,-,-
CCCn1c(SCC(=O)N2CCCc3ccccc32)nnc1-c1ccccn1,0,0,0,0,0,-,-,-
CC(C)Cn1nc(NC(=O)C2CCCO2)c2cc3ccccc3nc21 (stereo unspecified),0,0,-,0,11.7,16892,-,+
Cc1cccc(Nc2nc3c(c(=O)n(C)c(=O)n3C)n2Cc2ccccc2)c1,0,0,0,0,21.7,12460,0,+
Fc1cccc(Cl)c1CSc1nnnn1-c1ccc2c(c1)OCO2,0,0,0,0,5.8,11540,-,+
CCSc1nnc(-c2ccncc2)o1,-,-,0,-,-,-,-,-
Cc1ccc(Nc2nc(N)nc(CN3CCCCCC3)n2)cc1,0,0,0,0,0,-,-,-
CCCC(=O)OC1CC(C)N(C(=O)c2ccccc2)c2ccc(C)cc21 (stereo unspecified),-,-,0,-,-,-,-,-
CCC(NC(C)C)C(O)c1ccc(O)c(O)c1 (stereo unspecified),0,-,0,0,13,9904,3836,+
Cc1nc(NCCc2ccc(S(N)(=O)=O)cc2)c2c3c(sc2n1)CCC3,-,-,0,-,-,-,-,-
Cn1c(=O)oc2cc(S(=O)(=O)NCCN3CCCCCC3)ccc21,0,0,0,0,-,-,-,-
CCn1cnc2scc(-c3ccccc3)c2c1=O,0,0,0,0,15,14788,-,+
Clc1ccccc1OCCCCN1CCCC1,0,0,0,0,0,-,-,-
C/C(Cl)=C/Cn1c(=O)c2c(nc(Br)n2Cc2ccccc2)n(C)c1=O,0,0,0,0,4.82,11400,0,+
O=C(Nc1ccc2c(c1)OCO2)NC1(C(F)(F)F)Oc2ccccc2O1,-,-,0,-,-,-,-,-
O=c1n(Cc2ccccc2)c2cc(Cl)cnc2n1Cc1ccccc1,0,0,0,0,8.1,9248,0,0
COc1ccc(CC(=O)N2CCN=C2SC)cc1,0,0,0,0,11.4,15276,0,+
COc1ccc(CCNS(=O)(=O)c2ccccc2)cc1OC,0,0,0,0,4.2,15812,0,+
Nc1nc(NCc2ccccc2)nc(-c2ccccc2)n1,0,0,0,0,21,23340,-,+
CCOC(=O)c1cnc2ccc(C(=O)OC)cc2c1NCc1ccco1,0,0,0,0,0,-,-,-
N#Cc1cc2c(nc1SCC(=O)N1CCCCC1)CCCCC2,0,0,0,0,3.8,10608,-,+
CCCCn1nc2cc(C(=O)NCC3CC3)ccc2c1OCC,-,-,0,-,-,-,-,-
N#Cc1ccccc1Cn1c(=O)n(Cc2ccc(C(=O)NCc3ccco3)cc2)c(=O)c2ccccc21,0,0,0,0,4.4,18988,0,+

# Assay outcomes as filed in PubChem BioAssay.
